Published values of several laboratories.
BRAF: Serine/threonine-protein kinase B-raf (BRAF, Homo sapiens, UniProt P15056)
BRAF V600E: Serine/threonine-protein kinase B-raf (BRAF, Homo sapiens, UniProt P15056, V600E)

SMILES	target	test	conditions	measurement	value
C[C@H]1CC[C@H](n2c3cnccc3c3cnc(Nc4ccc5c(n4)CCN(C(=O)CO)C5)nc32)CC1	BRAF	cell-free assay, competition with immobilised ligand	1 µM	remaining binding	74%
C=CC(=O)N1CCC([C@@H]2CCNc3c(C(N)=O)c(-c4ccc(Oc5ccccc5)cc4)nn32)CC1	BRAF	enzyme activity, inhibitor	1 µM	inhibition	0%
C1=C/COCc2cc(ccc2OCCN2CCCC2)Nc2nccc(n2)-c2cccc(c2)COC/1	BRAF V600E	binding	0.1 µM	remaining binding	85%
Cc1ccc(NC(=O)c2ccnc(C(F)(F)F)c2)cc1-c1cc(OCCO)nc(N2CCOCC2)c1	BRAF V600E	binding	1 µM	remaining binding	0.35%
C=CC(=O)N1CCC[C@@H](n2nc(-c3ccc(Oc4ccccc4)cc3)c3c(N)ncnc32)C1	BRAF V600E	enzyme activity, inhibitor	1 µM	inhibition	61%
CCCCC(=O)Nc1ccc(-c2ccc3ncn(CCC)c(=O)c3c2)cn1	BRAF	binding, competition with immobilised ligand	0.5 µM	remaining binding	97%
Cc1cc2c(C(N)=O)c(N)n(-c3c(C)ccc(O)c3C)c2nc1C	BRAF V600E	binding, competition with immobilised ligand	1 µM	remaining binding	0.75%
CO[C@@H]1[C@H](N(C)C(=O)c2ccccc2)C[C@H]2O[C@]1(C)n1c3ccccc3c3c4c(c5c6ccccc6n2c5c31)C(=O)NC4	BRAF V600E	enzyme activity, inhibitor	1 µM	inhibition	0%
COc1ccc2oc(-c3ccc4nc(N)oc4c3)c/c(=N\c3ccccc3NC(=O)CCN)c2c1	BRAF	binding	1 µM	remaining binding	98%
C#Cc1cnc(Nc2ccnc(CO)c2)nc1Nc1ccccc1S(C)(=O)=NC#N (centres unmarked)	BRAF	cell-free assay	1 µM	remaining signal	92%
CN1CCN(C(=O)c2ccc(NC(=O)Nc3ccc(N(C)c4ccnc(Nc5ccc(CS(C)(=O)=O)cc5)n4)cc3)cc2)CC1	BRAF	binding, competition with immobilised ligand	1 µM	remaining binding	89%
CC#CC(=O)N1CCC[C@H]1c1nc(-c2ccc(C(=O)Nc3ccccn3)cc2)c2c(N)nccn12	BRAF	enzyme activity, inhibitor	1 µM	inhibition	43%
COc1ccc2[nH]c3c4[nH]c5ccc(OC)cc5c4c4c(c3c2c1)C(=O)NC4=O	BRAF V600E	binding	1 µM	remaining binding	89%
N#Cc1ccc(NC(=O)Nc2ccccc2)cc1	BRAF	cell-free assay, competition with immobilised ligand	25 µM	remaining binding	100%
